MBD2 inh: inhibitors of human MBD2 binding to methylated oligonucleotide; TR-FRET; inhibition, % at 4.4 µM; actives 0.31% (n = 370,000); AID 686964; in the data active = inhibition above about 13%
rCAG binder-1: binds r(CAG) RNA repeats; r(CAG) RNA repeat, TO-PRO-1 dye displacement fluorescence; inhibition, % at 3 µM; actives 1.3% (n = 370,000); AID 651821;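 active = inhibition above the plate cutoff, the mean of all test compounds on that plate plus 3 SD, cut at about 35% in these data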;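 note: 0% = DMSO alone and 100% = 100 µM mitoxantrone as full dye displacement; higher means more dye released from RNA so lower well fluorescence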
CSN inh: blocks human CSN-mediated cullin deneddylation. Purified CSN, SCF-Nedd8-OG deneddylation, fluorescence polarization. inhibition, % at 12.5 µM. actives 0.38% (n = 360,000). AID 651999;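 active = pattern-corrected inhibition above about 35%, with an unprinted fluorescence ratio check between 0.5 and 1.5, limit read from the data, passing the limit was not always enough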;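 note: 0% = enzyme with substrate and 100% = substrate without enzyme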
Target sequence (Q92905 whole entry, looked up, one chain of several): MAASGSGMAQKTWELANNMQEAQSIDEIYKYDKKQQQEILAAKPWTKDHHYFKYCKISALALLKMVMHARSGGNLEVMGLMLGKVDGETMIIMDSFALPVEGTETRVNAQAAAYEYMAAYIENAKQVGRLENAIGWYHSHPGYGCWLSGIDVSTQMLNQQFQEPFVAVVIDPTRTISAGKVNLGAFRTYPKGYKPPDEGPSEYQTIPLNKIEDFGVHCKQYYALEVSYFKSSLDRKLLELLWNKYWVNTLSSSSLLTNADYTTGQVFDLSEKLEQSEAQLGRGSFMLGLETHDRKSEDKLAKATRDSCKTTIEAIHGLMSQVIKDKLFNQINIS
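Schedule: reaction 90 min, room temperature / Assay system: HEK293T-derived human Csn5 enzyme / Input: Csn5 at 0.24 nM final / Measure: inhibition of Csn5 cleavage, % / Control set: substrate-only high control, full reaction low control / Technique: fluorescence polarization of the substrate / Buffer or medium: Tris/NaCl/DTT buffer, pH 7.5 / Reagent: SCFSkp2-Nedd8OG substrate at 10 nM final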
ATG4B inhibitor: inhibitors of human ATG4B cysteine protease; ATG4B cleavage of LC3-PLA2, NBD-HPC fluorescence, 1 h; actives 0.51% (n = 340,000); Q9Y4P1; inhibition, % at 8.33 µM; in the data active = inhibition above about 40%
Target sequence (Q9Y4P1 whole entry, looked up): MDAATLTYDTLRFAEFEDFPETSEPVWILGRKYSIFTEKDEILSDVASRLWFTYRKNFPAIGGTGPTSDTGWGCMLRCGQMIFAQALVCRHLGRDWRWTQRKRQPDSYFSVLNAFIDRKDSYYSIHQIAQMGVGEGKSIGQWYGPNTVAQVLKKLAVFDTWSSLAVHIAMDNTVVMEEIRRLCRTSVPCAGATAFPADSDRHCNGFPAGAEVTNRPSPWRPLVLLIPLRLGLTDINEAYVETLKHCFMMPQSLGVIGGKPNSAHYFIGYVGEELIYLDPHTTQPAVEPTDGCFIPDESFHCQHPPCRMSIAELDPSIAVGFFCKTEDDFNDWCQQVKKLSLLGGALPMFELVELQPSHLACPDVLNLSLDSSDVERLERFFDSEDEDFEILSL
UHRF1 MBD2 ctr: UHRF1 methyl-DNA binding inhibition; actives 0.75% (n = 370,000); UHRF1 binding to methylated oligo, TR-FRET; Q96T88; inhibition, % at 4.4 µM;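 note: UHRF1 SRA domain binding a hemimethylated CpG hairpin DNA probe; 0% = median of test compound wells and 100% = reference inhibitor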
LEDGF integ inh: blocks HIV-1 LEDGF/p75-dependent DNA integration; TR-FRET IN-LEDGF/p75 DNA integration, Eu/Cy5; inhibition, % at 3.7 µM; actives 0.64% (n = 370,000); AID 743269;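 active = inhibition above the screen-wide mean plus 3 SD, cut at about 13% in these data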;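 note: signal is the Cy5 over europium emission ratio at 671 and 618 nm; 0% = plate median of compound wells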
rCAG bind conf: r(CAG) RNA repeat binding, confirmation; shares compounds with rCAG binder-1; TO-PRO-1 dye displacement fluorescence; inhibition, % at 3 µM; actives 70% (n = 4,300); AID 652065;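 active = inhibition above a per-plate cutoff, the mean inhibition of sample wells plus 3 SD, cut at about 35% in these data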;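 note: loss of TO-PRO-1 fluorescence as compound displaces dye from 1x1 AA loop RNA; 0% = DMSO only wells and 100% = 100 µM mitoxantrone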
dCAG dye counter: disrupts DNA CAG TO-PRO-1 complex, flagging rCAG hits; shares compounds with rCAG binder-1; d(CAG) DNA oligo TO-PRO-1 dye displacement, fluorescence; inhibition, % at 3 µM; actives 94% (n = 4,300);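 active = inhibition above its plate's cutoff, the mean test-well inhibition plus 3 SD, cut at about 4.8% in these data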;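 note: 0% = DNA dye mix with DMSO and 100% = 100 µM mitoxantrone; hits displace the dye from DNA and so lower well fluorescence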
DNA CAG DR: DNA CAG dye complex inhibition, dose response counter-screen; shares compounds with rCAG binder-1; DNA CAG/GTC duplex TO-PRO-1 dye displacement fluorescence; IC50, µM; actives 20% (n = 250); in the data active = IC50 below about 10 µM
dCAG DNA bind: DNA CAG dye complex inhibition, late stage dose response. shares compounds with rCAG binder-1. d(CAG) DNA duplex TO-PRO-1 dye displacement, fluorescence. IC50, µM. actives 80% (n = 30); call rule not given here
rCAG binder-2: r(CAG) repeat RNA binding, TO-PRO-1 displacement | r(CAG) RNA TO-PRO-1 dye displacement, fluorescence | shares compounds with rCAG binder-1 | IC50, µM | actives 100% (n = 30); call rule not given here
CSN deneddyl val: validation of inhibitors of human CSN-mediated cullin deneddylation; shares compounds with CSN inh; Csn5 deneddylation of SCF-Nedd8OG, fluorescence polarization, 90 min; inhibition, % at 16.6 µM; actives 62% (n = 540); AID 720654; in the data active = inhibition above about 50%;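 note: 0% = DMSO with enzyme and 100% = no enzyme wells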
MMP-2 counter: blocks human MMP-2 in a CSN deneddylation counter-screen; shares compounds with CSN inh; actives 33% (n = 540); inhibition, % at 16.6 µM; recombinant MMP-2, FRET substrate fluorescence, 60 min;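 active = corrected plate-normalized z-score of 5 or more, or -5 or less, or inhibition of 15% or more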;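 note: plate controls were DMSO wells with enzyme for no effect and buffer wells lacking MMP-2 for full effect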
Thrombin cntr: blocks bovine thrombin in a CSN deneddylation counter-screen; shares compounds with CSN inh; inhibition, % at 16.6 µM; actives 49% (n = 540); bovine thrombin cleavage of Ub4-pepOG, fluorescence polarization;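 active = inhibition at or above a set limit, with a fluorescence interference ratio between 0.5 and a set maximum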
UHRF1 ctr MBD2: inhibits human UHRF1 binding to methylated oligonucleotide, MBD2 counter-screen; AID 720530; actives 25% (n = 1,000); inhibition, % at 4.4 µM; shares compounds with MBD2 inh; TR-FRET;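 note: UHRF1 SRA domain binding a labeled hemimethylated CpG hairpin DNA; 0% = vehicle only and 100% = reference inhibitor with vehicle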
MBD2 DBD conf: MBD2-DBD methyl-DNA binding inhibition, TR-FRET confirmation. actives 26% (n = 1,000). inhibition, % at 4.4 µM. shares compounds with MBD2 inh. TR-FRET MBD2-DBD binding to methylated oligonucleotide; in the data active = inhibition above about 14%
IN multimer up: HIV-1 integrase multimerization activation, counter-screen; shares compounds with LEDGF integ inh; TR-FRET HIV-1 integrase multimerization, biochemical; actives 17% (n = 2,000); activation, % at 7.7 µM; in the data active = activation above about 8.9%
TRFRET interf: counter-screen for LEDGF/p75 integration inhibitors: TR-FRET optical interference; shares compounds with LEDGF integ inh; TR-FRET optical interference counterscreen, HIV-1 IN multimerization; inhibition, % at 7.7 µM; 2,000 tested, under 10 active;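 active = inhibition above the mean over all tested compounds plus 3 SD, which no compound reached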;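 note: 0% = integrase with antibodies and DMSO and 100% = antibodies without integrase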
LEDGF integ conf: LEDGF/p75-dependent HIV-1 integration inhibition, confirmation | AID 1053136 | TR-FRET LEDGF/p75-dependent HIV-1 integration, biochemical | inhibition, % at 3.7 µM | actives 36% (n = 2,000) | shares compounds with LEDGF integ inh; in the data active = inhibition above about 14%
Active calls of the source: *; i = inactive; x = no result shown. In the library only some 3.1% were active in any assay of this set; here they are far more common. Cut-off read from the data, not from the text of the source, unless noted: active = inhibition above about 21%; inactive = the rest.

SMILES | MBD2 inh | rCAG binder-1 | CSN inh | ATG4B inhibitor | UHRF1 MBD2 ctr | LEDGF integ inh | rCAG bind conf | dCAG dye counter | CSN deneddyl val | MMP-2 counter | Thrombin cntr | IN multimer up | TRFRET interf | LEDGF integ conf | others
COc1ccc2nc(-c3ccc(CN4CCC(n5c(=O)[nH]c6cc(Cl)ccc65)CC4)cc3)c(-c3ccccc3)nc2c1 | -4 | 14 | x | x | -1 | -10 | x | x | x | x | x | x | x | x
Cc1cc(C)cc(N2C(=O)NC(=O)/C(=C\C=C\c3ccco3)C2=O)c1 | 0 | 39* | 59* | 8 | 15 | 35* | 15 | 7.7* | 59* | 6 | 24* | -1 | 3 | 29*
Cc1ccc2nc(-c3ccc(CN4CCC(n5c(=O)[nH]c6cc(Cl)ccc65)CC4)cc3)c(-c3ccccc3)nc2c1 | -1 | 15 | x | x | 0 | -3 | x | x | x | x | x | x | x | x
CC(C)c1ccc(N2C(=O)NC(=O)/C(=C/C=C/c3ccco3)C2=O)cc1 | 0 | 54* | 135* | 9 | 2 | 24* | 29 | 9.4* | 0 | 2 | 52* | 3 | -12 | 27*
C[n+]1c(-c2ccccc2)c2cc(N)ccc2c2ccc(N)cc21 | 55* | 41* | -25 | 3 | 62* | 41* | 49* | 63* | x | x | x | 2 | -12 | 64* | UHRF1 ctr MBD2=77*;MBD2 DBD conf=86*
COc1cccc2c1C(=O)c1c(O)c3c(c(O)c1C2=O)CC(O)(C(C)=NO)CC3OC1CC(N)C(O)C(C)O1 (stereo not drawn) | 109* | 7 | -73 | -11 | 95* | 0 | x | x | x | x | x | x | x | x | UHRF1 ctr MBD2=100*;MBD2 DBD conf=109*
CC1=C(O)C(=O)C=C2C1=CC=C1C2(C)CCC2(C)C3CC(C)(C(=O)O)CCC3(C)CCC12C (stereo not drawn) | -2 | 50* | 42* | 25 | 2 | -1 | 41* | 9.5* | x | 10 | -1 | x | x | x
CCCCN1C(=O)/C(=C/c2ccc(N(C)C)cc2)C(=O)N(Cc2ccco2)C1=O | 2 | 54* | 132* | 29 | 12 | 13 | 33 | 10* | 86* | 4 | 14 | x | x | x
Cc1cc(N2CCNC[C@H]2C)ccc1N1CC[C@@H](O)C1 | -6 | 4 | x | x | -3 | 0 | x | x | x | x | x | x | x | x
COc1ccc(/C=N/N=C(/N)N[N+](=O)[O-])c(OC)c1 | 0 | 3 | -3 | -11 | -11 | 4 | x | x | x | x | x | x | x | x
Cc1cccc(-n2c(/C=C/c3ccc([N+](=O)[O-])o3)nc3ccccc3c2=O)c1 | 2 | 8 | 117 | 0 | 4 | 5 | x | x | x | x | x | x | x | x
CCCCN1C(=O)/C(=C/C=C/c2ccco2)C(=O)NC1=S | 29* | 76* | 89* | 44* | 83* | 56* | 66* | 26* | -60 | -5 | 67* | 3 | -17 | 74* | DNA CAG DR=3.1*;dCAG DNA bind=3.1*;rCAG binder-2=1.4*;UHRF1 ctr MBD2=48*;MBD2 DBD conf=19*
Cc1ccccc1N1C(=O)NC(=O)/C(=C/c2ccc(N3CCOCC3)o2)C1=O | -21 | -46 | 132 | 7 | -23 | 3 | x | x | x | x | x | x | x | x
COC(=O)C1=C(c2ccc(OC(F)(F)F)cc2)C[C@@H]2CC[C@H]1N2C(=O)N1CCc2cc(OC)c(OC)cc2C1 | 2 | 0 | x | x | -2 | -2 | x | x | x | x | x | x | x | x
O=C(NCCN1CCC2(CC1)C(=O)NCN2c1ccccc1)c1cccc2c1-c1ccccc1C2=O | -2 | 5 | x | x | -5 | -2 | x | x | x | x | x | x | x | x
Cn1ncnc2c(=O)n(C)c(=O)nc1-2 | x | x | 74* | 86* | x | x | x | x | -21 | -7 | -37 | x | x | x
N/C(=N\N=C/c1ccc(-c2ccc(O)c(C(=O)O)c2)o1)N[N+](=O)[O-] | 48* | 58* | 41 | 9 | 82* | 30* | 67* | 28* | x | x | x | 35* | -125 | 25* | UHRF1 ctr MBD2=55*;MBD2 DBD conf=18*
COC(=O)C1C(c2ccc(I)cc2)CC2CCC1N2C (stereo not drawn) | 4 | 4 | x | x | 1 | 1 | x | x | x | x | x | x | x | x
C=CCN1CC[C@]23c4c5ccc(O)c4OC2C(=O)CC[C@@]3(O)[C@H]1C5 (stereo partly drawn) | -3 | 2 | x | x | -2 | 1 | x | x | x | x | x | x | x | x
O=c1c2ccccc2nc(/C=C/c2ccc([N+](=O)[O-])o2)n1-c1ccc(O)cc1 | 2 | 12 | 50* | 5 | 15 | 8 | x | x | 65* | -1 | 46* | x | x | x
CCOC(=O)[C@]12Cc3cc(Cl)ccc3[C@H]1N(C1CCCCC1)C(=O)c1ccccc12 | x | x | -2 | x | x | x | x | x | x | x | x | x | x | x
O=C(O)Cn1cc(/C=C2\C(=O)NC(=O)N(Cc3ccco3)C2=O)c2ccccc21 | 25* | 45* | 34 | 2 | 85* | 86* | 62* | 23* | x | x | x | x | x | x | UHRF1 ctr MBD2=56*;MBD2 DBD conf=18*

Source: PubChem (several laboratories)
